Only some compounds are listed: those with a hit (about 12% of all), similar ones and a draw of the others.
CHOP inhibitor: inhibitors of CHOP promoter induction, primary screen, cell-based, unfolded protein response, luciferase reporter | inhibition, % at 10 µM | AID 2732, 2010 | 220,000 compounds, 3.8% hits | CHO-K1 CHOP-promoter luciferase, tunicamycin-induced, 15-18 h;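 active = compounds that reduced the stress-induced luciferase reporter signal by more than about 70% of percent inhibition, limit read from the data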;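 note: 0% = tunicamycin plus vehicle and 100% = wells without tunicamycin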
b-catenin transl: modulators of beta-catenin nuclear translocation, primary screen, imaging, HeLa cells, immunofluorescence, high-content | nuclear translocation activity, % at 5 µM | 190,000 compounds, 0.3% hits;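 active = nuclear translocation activity above 50% at 5 µM, with a well cell count of 50 or more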;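 note: per-cell ratio of nuclear to cytoplasmic median beta-catenin stain intensity; plate controls were DMSO negative control for no effect and GSK-3 inhibitor IX positive control for full effect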
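Technique: fluorescence imaging of beta-catenin antibody stain plus DAPI / Material: human HeLa cell line / Incubation: compound treatment 24 h, 37°C, 5% CO2 / Read-out basis: % activation of per-cell nuclear versus cytoplasmic median beta-catenin signal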
Lmaj promast: Leishmania major promastigote growth inhibition, primary screen; Leishmania major promastigotes, resazurin fluorescence viability; inhibition, % at 10 µM; 200,000 compounds, 9% hits; in the data active = inhibition above about 50%;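 note: promastigotes grown with compound for 44 hours at 28 °C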
Dynein cargo inh: inhibitors of GR-EGFP nuclear translocation, primary screen, dynein cargo transport inhibitor project, imaging, high-content, 3617.4 mouse cells | test concentration mostly 20 µM; stimulated with dexamethasone, 1 µM; hits give low values | z-score, hits read low | 220,000 compounds, 0.47% hits;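 active = plate z-score of nuclear minus cytoplasmic receptor signal below a set negative limit, without overly bright fluorescence or cell loss, cut at about -3.5 in these data, passing the limit was not always enough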;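 note: z-score of nuclear minus cytoplasmic ring GR-EGFP intensity difference per well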
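Buffer or medium: tet-free medium with charcoal-stripped serum / Also added: dexamethasone agonist, 1.0 µM final, for 30 min / Timing: induction 48 h, compound 1 h, agonist 30 min / Measured by: high-content fluorescence imaging after fixation / Read-out: nuclear-to-cytoplasmic GR-EGFP distribution per well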
MT stabilize HCS: microtubule stabilizers in HeLa cells, primary screen, imaging, high-content imaging. HeLa tubulin immunostaining HCS, 24 h; share of cells brighter than vehicle mean+2SD. % tubulin-high responders, % at 10 µM. 200,000 compounds, 0.83% hits. AID 2205, 2009;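 active = plate Z-score above 3 for both tubulin-high and condensed-nucleus cell shares, with cell loss under 80%, at 10 µM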;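 note: anti alpha tubulin signal scored within the nucleus-defined area of each cell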
Autophagy HCS: autophagy modulators in MEF cells, primary screen, imaging, high-content, MEF GFP-LC3; MEF GFP-LC3 puncta imaging; test concentration mostly 10 µM; calls only at 10 µM (by protocol); 190,000 compounds, 0.98% hits;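 active = percentage of spot-positive cells more than 3 SD above its plate mean, without a fluorescence outlier flag or 80% toxicity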;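 note: spot-positive cell cutoff set from DMSO-treated cells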
* = called active by the depositor; i = inactive; nt = no result shown; + = active, no number.

SMILES	CHOP inhibitor	b-catenin transl	Lmaj promast	Dynein cargo inh	MT stabilize HCS	Autophagy HCS
Cc1cc(C)c(C)c(S(=O)(=O)Nc2ccccc2C(=O)NCCCn2ccnc2)c1C	23	-3	6	0.29	3	i
Cc1cccc(C)c1NC(=O)NC1CC2CCC(C1)N2Cc1cccs1 (stereo unspecified)	41	3	0	-0.76	1	i
Cc1ccc(N(CC(=O)NCCSCc2ccco2)S(=O)(=O)c2ccc(C)cc2)cc1	65	-1	11	-0.62	1	i
Fc1ccccc1COc1ccccc1/C=N/Nc1nc(N2CCCC2)nc(N2CCCC2)n1	-18	1	50*	0.43	2	i
CC1CCN(CC(=O)N2CCCc3c2c(=O)oc2ccc(OCc4ccccc4)cc32)CC1	11	nt	34	-0.32	1	i
COc1ccc(-c2cc(C(=O)O)c3sc(N4CCCCC4)nc3n2)cc1OC	8	0	52*	-0.015	2	i
CCOC(=O)CNC=C(C(=O)OCC)C(=O)OCC	-15	-1	-6	-0.34	0	i
C[C@@H]1NC(=O)c2cc([N+](=O)[O-])cc(I)c2OCC[C@@H](C(N)=O)NC(=O)[C@H](CCC(=O)O)NC1=O	-10	nt	-7	-0.49	3	i
O=[N+]([O-])c1cc(S(=O)(=O)N2CCCCCC2)ccc1Cl	-50	1	27	-2.3	5	i
O=C(c1ccccc1)c1nc2c(n1O)CCCCC2	-1	5	-7	-0.63	2	i
CC(C)Oc1ccc(CNCCC2(C(C)C)CCOC(C)(C)C2)cc1 (stereo unspecified)	45	nt	95*	0.23	1	i
Cc1cc(C)c2nc(/N=C(\N)NC(=O)Nc3ccccc3)nc(C)c2c1	14	3	100*	-1	2	i
C=CCn1c(=O)/c(=C/c2ccc(Cl)cc2)s/c1=C(/C#N)c1nnc2n1CCCCC2	29	-2	94*	1.2	4	i
CCN(CC(=O)Nc1ccccc1-c1ccccc1)Cc1nc2ccccc2c(=O)[nH]1	-14	20	4	-0.33	25*	i
CC1CCN(CCOc2cccc(Br)c2)CC1	18	0	71*	-0.28	4	i
CC(=O)c1cccc(CN2CCN(CC=C(C)C)C(CCO)C2)c1 (stereo unspecified)	9	2	nt	0.43	nt	nt
CC(C)(C)Nc1nc(SCc2ccccc2)nc(N2CCOCC2)n1	74*	-3	30	-0.16	3	i
COc1cccc(/C=N/n2c(SC)nnc2-c2ccccc2)c1O	nt	90*	-9	-0.4	27	i
C=CCn1c(SCc2ccc(C#N)cc2)nnc1-c1cccc(OC)c1	0	-3	84*	-0.66	5	i
CS(=O)(=O)N1CCN(C(=O)COc2ccc3ccccc3c2)CC1	-3	-1	nt	1.2	nt	nt
Cc1ccc(N(C(=O)CCC(=O)Nc2cc(C)on2)C(C(=O)NC2CCCC2)c2ccccc2)cc1 (stereo unspecified)	9	0	10	-0.015	2	i
CCn1c(C(=O)Nc2ccsc2C(=O)OC)cc2sc(Cl)cc21	23	nt	3	1.2	4	+
COc1ccc(N2CCN(C(c3ccccc3)c3sc4nc(C)nn4c3O)CC2)cc1 (stereo unspecified)	15	3	nt	2.1	nt	nt
COCCNc1nnc(SCC(=O)Nc2cc(-c3ccccc3)nn2-c2ccccc2)s1	29	0	-5	-0.51	2	i
COc1ccc(/C=C/c2nc3ccccc3n2Cc2ccccc2OC)cc1	-12	1	65*	0.47	2	i
CSCCC(NS(=O)(=O)c1ccc2c(c1)oc(=O)n2C)C(=O)NCc1cccs1 (stereo unspecified)	-13	0	nt	-0.18	nt	nt
CCOc1cc(C(=O)N/N=C/C(Br)=C/c2ccccc2)cc(OCC)c1OCC	16	nt	58*	0.12	9.1*	i
CC(=O)CCn1cc([N+](=O)[O-])nc1C	4	0	nt	0.8	nt	nt
COc1ccc(C(=O)CSc2nc3ccc([N+](=O)[O-])cc3[nH]2)cc1	21	-4	20	0.03	4	i
Cc1ccc(NC(=S)N2CCC(N(C)CC3CCCO3)CC2)cc1 (stereo unspecified)	13	-1	76*	-0.1	2	i

Compound activity from PubChem BioAssay.
